In ChEMBL document CHEMBL2331121, “Design, synthesis, and pharmacological characterization of N- and O-substituted 5,6,7,8-tetrahydro-4H-isoxazolo[4,5-d]azepin-3-ol analogues: novel 5-HT(2A)/5-HT(2C) receptor agonists with pro-cognitive properties” (J Med Chem, 2013):
Activity calls are given as the source filed them. The calls are words filed in the database; no cut-off is given here.

Legend:
[1] = biological target: T1, 5-hydroxytryptamine receptor 2C (Homo sapiens) (UniProt P28335); assay: Agonist activity at human 5HT2C receptor expressed in HEK293 cells assessed as accumulation of IP1 incubated for 1 hr at 37 degC followed by 15 mins at RT by TR-FRET assay relative to 5HT; type: functional, cell-based
T1 sequence (whole entry): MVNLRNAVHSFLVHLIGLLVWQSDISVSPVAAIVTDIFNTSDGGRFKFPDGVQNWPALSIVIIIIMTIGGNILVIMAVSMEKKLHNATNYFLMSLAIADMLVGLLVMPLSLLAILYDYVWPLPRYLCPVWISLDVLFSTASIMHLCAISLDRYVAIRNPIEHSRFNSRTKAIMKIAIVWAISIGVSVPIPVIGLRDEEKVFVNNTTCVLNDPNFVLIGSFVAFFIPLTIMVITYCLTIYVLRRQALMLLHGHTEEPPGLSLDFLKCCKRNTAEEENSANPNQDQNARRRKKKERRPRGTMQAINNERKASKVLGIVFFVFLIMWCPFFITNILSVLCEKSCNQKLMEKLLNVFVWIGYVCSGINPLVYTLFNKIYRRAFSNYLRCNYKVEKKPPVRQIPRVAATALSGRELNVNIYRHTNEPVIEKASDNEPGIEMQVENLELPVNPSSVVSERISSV
Procedure, shortened: (§1)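 Polyclonal HEK293 lines stably expressing human 5-HT2A (variant 1) or 5-HT2C (INI isoform), detached and suspended at 1 × 10⁷ cells/mL in HBSS with 20 mM HEPES, 1 mM CaCl₂, 1 mM MgCl₂, pH 7.4. Ligands in buffer with 40 mM LiCl. Incubated 1 h at 37 °C, then 15 min RT. IP1 read by HTRF 665/615 ratio. Triplicate, at least four times.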

[2] = biological target: T2, 5-hydroxytryptamine receptor 2A (Homo sapiens, UniProt P28223); assay: Agonist activity at human 5HT2A receptor expressed in HEK293 cells assessed as accumulation of IP1 incubated for 1 hr at 37 degC followed by 15 mins at RT by TR-FRET assay relative to 5HT; type: functional, cell-based; procedure, shortened: as §1
[3] = biological target: T1, 5-hydroxytryptamine receptor 2C (Homo sapiens); assay: Agonist activity at human 5HT2C receptor expressed in HEK293 cells assessed as induction of intracellular calcium release by fluorescence assay relative to 5HT; type: functional, cell-based
Procedure, shortened: (§2)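 Stable polyclonal 5-HT2A or 5-HT2C HEK293 cells seeded on poly-D-lysine plates (6 × 10⁴ cells/well). Next day loaded with Fluo-4/AM for 1 h at 37 °C in HBSS/20 mM HEPES/1 mM CaCl₂/1 mM MgCl₂/2.5 mM probenecid, pH 7.4. Fluorescence (485 ex/525 em) recorded before and up to 90 s after agonist. Response relative to 5-HT on the same plate. Duplicate, at least three times.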

[4] = biological target: T2, 5-hydroxytryptamine receptor 2A; assay: Agonist activity at human 5HT2A receptor expressed in HEK293 cells assessed as induction of intracellular calcium release by fluorescence assay relative to 5HT; type: functional, cell-based; procedure, shortened: as §2
[5] = biological target: T2, 5-hydroxytryptamine receptor 2A; assay: Agonist activity at human 5HT2A receptor expressed in HEK293 cells assessed as accumulation of IP1 incubated for 1 hr at 37 degC followed by 15 mins at RT by TR-FRET assay; type: functional, cell-based
[6] = biological target: T3, 5-hydroxytryptamine receptor 2C (Homo sapiens, UniProt P28335); assay: Agonist activity at human 5HT2C receptor expressed in HEK293 cells assessed as accumulation of IP1 incubated for 1 hr at 37 degC followed by 15 mins at RT by TR-FRET assay; type: functional, cell-based
T3 sequence (P28335 whole entry): T1 sequence (whole entry)

[7] = biological target: T3, 5-hydroxytryptamine receptor 2C; assay: Agonist activity at human 5HT2C receptor expressed in HEK293 cells assessed as induction of intracellular calcium release measured for 90 secs by fluorescence assay; type: functional, cell-based; settings: read-out: EC50
[8] = biological target: T2, 5-hydroxytryptamine receptor 2A; assay: Agonist activity at human 5HT2A receptor expressed in HEK293 cells assessed as induction of intracellular calcium release measured for 90 secs by fluorescence assay; type: functional, cell-based
[9] = biological target: T3, 5-hydroxytryptamine receptor 2C; assay: Displacement of [3H]mesulergine from human 5HT2C receptor expressed in tsA201 cell membranes after 1 hr by scintillation counting analysis
[10] = biological target: T2, 5-hydroxytryptamine receptor 2A; assay: biochemical; type: cell-based, tsA201
[11] = biological target: T2, 5-hydroxytryptamine receptor 2A; assay: Antagonist activity at human 5HT2A receptor expressed in HEK293 cells assessed as inhibition of 5HT-induced intracellular calcium release at 1 mM measured for 90 secs by fluorescence assay; type: functional, cell-based
Procedure, shortened: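 Fluo-4/Ca²⁺ read-out in stable h5-HT2A or h5-HT2C HEK293 cells (HBSS/HEPES/probenecid buffer, pH 7.4). Antagonist was added after the dye-loading wash, then cells were challenged with an EC₇₅−EC₈₅ concentration of 5-HT. Emission at 525 nm was monitored up to 90 s after agonist addition. Duplicate, repeated in independent experiments.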

[12] = biological target: T1, 5-hydroxytryptamine receptor 2C (Homo sapiens); assay: Agonist activity at human 5HT2C receptor expressed in HEK293 cells assessed as induction of intracellular calcium release at 100 to 1000 uM by fluorescence assay; type: functional, cell-based
Procedure, shortened: (§3)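 Stable polyclonal h5-HT2A or h5-HT2C HEK293 cells plated on poly-D-lysine wells, loaded next day with Fluo-4/AM for 1 h at 37 °C. Buffer was HBSS with 20 mM HEPES, 1 mM CaCl₂, 1 mM MgCl₂, 2.5 mM probenecid, pH 7.4. Fluorescence read at 485/525 nm before and up to 90 s after agonist addition. Responses normalised to 5-HT on the same plate. Duplicate, 4−10 experiments.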

[13] = biological target: T2, 5-hydroxytryptamine receptor 2A; assay: Agonist activity at human 5HT2A receptor expressed in HEK293 cells assessed as induction of intracellular calcium release at 1 mM measured for 90 secs by fluorescence assay; type: functional, cell-based; procedure, shortened: as §3
[14] = biological target: T1, 5-hydroxytryptamine receptor 2C (Homo sapiens); assay: Ratio of EC50 for human 5HT2C receptor by calcium fiux-based fluorescence assay to […] accumulation-based TR-FRET assay; type: functional
[15] = biological target: T2, 5-hydroxytryptamine receptor 2A; assay: Ratio of EC50 for human 5HT2A receptor by calcium fiux-based fluorescence assay to EC50 for 5HT2A by IP1 accumulation-based TR-FRET assay; type: functional
[16] = biological target: T4, 5-hydroxytryptamine receptor 2C (Rattus norvegicus) (UniProt P08909); assay: Displacement of [125I]-N-(p-I-Bn)-THAZ from 5HT2C in rat cerebral cortex membrane up to 50 uM after 1 hr by scintillation counting analysis; type: cell membranes
T4 sequence (whole entry): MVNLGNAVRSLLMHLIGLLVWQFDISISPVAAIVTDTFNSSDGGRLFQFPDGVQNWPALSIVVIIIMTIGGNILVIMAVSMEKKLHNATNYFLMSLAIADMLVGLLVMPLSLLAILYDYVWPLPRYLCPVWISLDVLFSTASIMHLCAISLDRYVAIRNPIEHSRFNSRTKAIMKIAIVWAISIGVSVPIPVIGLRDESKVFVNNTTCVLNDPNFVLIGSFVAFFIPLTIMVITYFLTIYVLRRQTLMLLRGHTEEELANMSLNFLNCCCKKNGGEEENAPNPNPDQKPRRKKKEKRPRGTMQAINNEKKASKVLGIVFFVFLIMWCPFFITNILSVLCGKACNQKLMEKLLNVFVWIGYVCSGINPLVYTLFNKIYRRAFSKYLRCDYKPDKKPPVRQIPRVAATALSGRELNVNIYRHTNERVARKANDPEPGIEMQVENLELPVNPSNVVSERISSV

[17] = biological target: T3, 5-hydroxytryptamine receptor 2C; assay: Antagonist activity at human 5HT2C receptor expressed in HEK293 cells assessed as inhibition of 5HT-induced intracellular calcium release measured for 90 secs by fluorescence assay; type: functional, cell-based
[18] = biological target: T2, 5-hydroxytryptamine receptor 2A; type: functional, cell-based, HEK293; settings: read-out: Ki
[19] = biological target: T4, 5-hydroxytryptamine receptor 2C (Rattus norvegicus); assay: Displacement of [125I]-N-(p-I-Bn)-THAZ from 5HT2C in rat cerebral cortex membrane at 300 uM after 1 hr by scintillation counting analysis; type: cell membranes
[20] = biological target: T2, 5-hydroxytryptamine receptor 2A; assay: Agonist activity at human 5HT2A receptor expressed in HEK293 cells assessed as induction of intracellular calcium release at 100 to 1000 uM by fluorescence assay; type: functional, cell-based; procedure, shortened: as §3
[21] = biological target: T1, 5-hydroxytryptamine receptor 2C (Homo sapiens); assay: Agonist activity at human 5HT2C receptor expressed in HEK293 cells assessed as induction of intracellular calcium release up to 1000 uM measured up to 90 secs by fluorescence assay; type: functional, cell-based; procedure, shortened: as §2
[22] = biological target: T2, 5-hydroxytryptamine receptor 2A; assay: Agonist activity at human 5HT2A receptor expressed in HEK293 cells assessed as induction of intracellular calcium release up to 1000 uM measured up to 90 secs by fluorescence assay; type: functional, cell-based; procedure, shortened: as §2

T2 sequence (P28223 whole entry): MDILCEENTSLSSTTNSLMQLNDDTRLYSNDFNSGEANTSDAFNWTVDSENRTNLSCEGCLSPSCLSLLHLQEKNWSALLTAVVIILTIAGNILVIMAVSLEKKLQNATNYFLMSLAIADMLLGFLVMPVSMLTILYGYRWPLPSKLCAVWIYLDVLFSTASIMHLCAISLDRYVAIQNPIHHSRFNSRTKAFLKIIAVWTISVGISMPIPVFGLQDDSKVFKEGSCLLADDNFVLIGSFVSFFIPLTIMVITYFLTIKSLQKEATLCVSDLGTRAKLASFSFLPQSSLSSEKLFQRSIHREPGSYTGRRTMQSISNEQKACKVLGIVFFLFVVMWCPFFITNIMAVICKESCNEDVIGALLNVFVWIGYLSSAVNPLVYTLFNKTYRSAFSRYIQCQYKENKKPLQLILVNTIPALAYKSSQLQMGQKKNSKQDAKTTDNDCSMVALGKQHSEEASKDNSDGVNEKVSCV

## Cn1c2c(c3ccccc31)CCNCC2 [PNU-22394]
[1]
  Emax: 97%
[2]
  Emax: 98%
[3]
  Emax: 101%
[4]
  Emax: 102%
[5]
  EC50: 0.21 µM
[6]
  EC50: 0.12 µM
[7]
  EC50: 0.0077 µM
[8]; read-out: EC50
  EC50: 0.023 µM

## Clc1cncc(N2CCNCC2)n1 [MK-212]
[1]
  Emax: 93%
[2]
  Emax: 101%
[3]
  Emax: 93%
[4]
  Emax: 97%
[9]
  Ki: 3.4 µM
[10]; read-out: Ki
  Ki: 21 µM
[5]
  EC50: 1.2 µM
[6]
  EC50: 0.16 µM
[7]
  EC50: 0.028 µM
[8]; read-out: EC50
  EC50: 0.42 µM

## COc1noc2c1CCN(C)CC2
[11]
  Activity: inactive
[9]
  Ki: > 300 µM
[10]; read-out: Ki
  Ki: > 300 µM
[10]; read-out: pKi (converted)
  Ki: > 316 µM
[12]
  Activity: Active
[13]
  Activity: inactive
[8]; hek293, read-out: EC50
  EC50: > 1000 µM
[8]; read-out: pEC50 (converted)
  EC50: > 1000 µM

## c1ccc(COc2noc3c2CCNCC3)cc1
[14]
  Ratio EC50: 2
[15]
  Ratio EC50: 2
[1]
  Emax: 105%
[2]
  Emax: 77%
[3]
  Emax: 84%
[4]
  Emax: 59%
[9]
  Ki: 1.2 µM
[10]; read-out: Ki
  Ki: 3.3 µM
[5]
  EC50: 1.3 µM
[6]
  EC50: 0.23 µM
[7]
  EC50: 0.1 µM
[8]; read-out: EC50
  EC50: 0.24 µM

## Cc1cc2c(cc1Cl)N(C(=O)Nc1ccc(Oc3cccnc3C)nc1)CC2
[16]
  Activity: inactive

## CN1CC2c3ccccc3Oc3ccc(Cl)cc3C2C1 (racemic) [ASENAPINE]
[17]
  Ki: 0.0025 µM
[18]
  Ki: 0.00091 µM

## CC(=O)OCC[N+](C)(C)C
[19]
  Activity: inactive

## N[C@@H](CCC(=O)O)C(=O)O
[19]
  Activity: inactive

## Cn1oc2c(c1=O)CCNCC2
[9]
  Ki: > 300 µM
[10]; read-out: Ki
  Ki: > 300 µM
[10]; read-out: pKi (converted)
  Ki: > 316 µM
[12]
  Activity: Active
[20]
  Activity: Active

## NCCCC(=O)O
[19]
  Activity: inactive

## CCn1oc2c(c1=O)CCNCC2
[9]
  Ki: 300 µM
[10]; read-out: Ki
  Ki: 300 µM
[21]
  Activity: Active
[22]
  Activity: Active
